Only some compounds are listed: those with a hit (about 1.4% of all), similar ones and a draw of the others.
T cell HTS – T cell immune modulation candidate; 330,000 compounds, 0.068% hits; 2C CD8+ T cell-vesicle binding, flow cytometry; stronger effect = lower value; response (vesicle binding), % at 7 µM;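 active = response, share of CD8 T cells binding vesicles, and their 90th percentile fluorescence all below set limits, cut at about 80% in these data, passing the limit was not always enough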;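 note: values below 100% mean blocked vesicle binding to the CD8+ T cells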
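incubation = binding step 1.5 h, 37 °C, antibody labelling 20 min, ice | test system = 2C mouse CD8+ T cells | read-out basis = percent CD8+ FL2 mean versus row control | controls = Peptide-free naked vesicles (low) and QL9 vesicles with 0.7% DMSO vehicle (high) | detection = flow cytometry of vesicle-bound cells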
Vif inh – HIV Vif inhibition; HEK293T cells, Vif self-association by quenched fluorescence, imaging, 24 h; inhibition, % at 7.49 µM; 340,000 compounds, 0.35% hits; AID 602346; in the data active = inhibition above about 50%, passing the limit was not always enough
Myeloid diff MLP – compounds promoting myeloid differentiation; ER-HoxA9 myeloid progenitors, lysozyme-GFP differentiation, flow cytometry; calls only at 10 µM; 360,000 compounds, 1% hits; AID 624256;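 active = normalized GFP-positive differentiation at or above the plate's own cutoff, the solvent-only control mean plus 3 SD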;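 note: cells exposed to compound for four days before flow analysis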
CASP6 VEID inh – inhibitors of human caspase-6. purified caspase-6, Z-VEID-R110 cleavage fluorescence. 350,000 compounds, 0.53% hits. inhibition, % at 12.5 µM. P55212;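 active = mean inhibition across replicates at least about 35%, with every replicate also reaching that limit, limit read from the data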
Target sequence (P55212 24-179 limits assumed): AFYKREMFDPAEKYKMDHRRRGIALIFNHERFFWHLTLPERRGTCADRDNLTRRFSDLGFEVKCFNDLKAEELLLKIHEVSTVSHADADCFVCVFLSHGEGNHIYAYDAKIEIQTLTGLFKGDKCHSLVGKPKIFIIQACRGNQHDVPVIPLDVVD
Target sequence (P55212 194-293 limits assumed): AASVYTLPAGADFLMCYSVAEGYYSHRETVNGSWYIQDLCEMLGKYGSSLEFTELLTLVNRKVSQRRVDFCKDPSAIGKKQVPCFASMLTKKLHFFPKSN
Each line names hits and unclear results; the compound was inactive in the other large screens.

O=C(Nc1nc2c(s1)CCCC2)C1COc2ccccc2O1 (configuration not stated)	T cell HTS 38.2
CC(=O)NN1C(=O)/C(=C/c2ccc(Br)o2)SC1=S	none (no result: CASP6 VEID inh)
O=C1C(=O)c2cccnc2-c2ncccc21	Vif inh 78.0, Myeloid diff MLP inconclusive, CASP6 VEID inh 61.0 (no result: T cell HTS)
CCC(=O)N(C)C[C@@H]1Oc2ncc(C3=CCCC3)cc2C(=O)N([C@@H](C)CO)C[C@H]1C	none (no result: T cell HTS, Vif inh, Myeloid diff MLP)
C[N+](C)(C)CC(O)CC(=O)O (configuration not stated)	Vif inh 116.1
COc1ccc(S(=O)(=O)Nc2ccc3c(c2)C(=O)N([C@H](C)CO)C[C@@H](C)[C@H](CN(C)C(=O)Nc2ccc(F)cc2)OCCCC[C@@H](C)O3)cc1	none (no result: T cell HTS, Vif inh, Myeloid diff MLP)
Cc1ccc(Nc2c([N+](=O)[O-])ccc3nonc23)c(C)c1	none
O=C1C(SCCO)=C(SCCO)C(=O)c2ccccc21	none (no result: Vif inh)
O=C(Cc1ccccc1)OC(COCc1ccccc1)C(=O)NCc1ccccc1 (configuration not stated)	none (no result: T cell HTS, Vif inh, Myeloid diff MLP)
COc1ccccc1NC(=O)CSc1nnnn1-c1ccccc1OC	none
CCCCCc1cc(=O)oc2c(C(CCN3CCCC(C)C3)c3ccc4c(c3)OCO4)c(OC)cc(OC)c12 (configuration not stated)	none
O=C(Cc1ccccc1)N1CC2(C1)[C@H](c1ccccc1)[C@H](CO)N2S(=O)(=O)Cc1ccccc1	none (no result: T cell HTS, Vif inh, Myeloid diff MLP)
O=C(CCN1CCCCC1)N[C@H]1CC[C@@H](CCn2cc(-c3ccccc3)nn2)O[C@H]1CO	none (no result: T cell HTS, Vif inh, Myeloid diff MLP)
O=C1NC(Cc2ccc(Cl)cc2)COCc2cnnn2CCC1c1ccccc1 (configuration not stated)	none (no result: T cell HTS, Vif inh, Myeloid diff MLP)
O=C(Nc1cc(Cl)ccc1O)c1cc(-c2ccco2)on1	Myeloid diff MLP inconclusive
COc1ccc2c3c([nH]c2c1)[C@@H](CO)N(C(=O)Nc1ccc(F)cc1)CC31CN(C(=O)c2ccccc2F)C1	none (no result: T cell HTS, Vif inh, Myeloid diff MLP)
Cc1ccc2oc(=O)n(CCOc3ccccc3C)c2c1	none
O=C1CCCC/C=C\C[C@H](CC(=O)N(CCO)Cc2ccccc2)C(=O)N[C@@H](c2ccccc2)CO1	T cell HTS 61.9
CC(=O)c1ccc(NC(=O)CSc2nc(C3CC3)nc3ccccc23)cc1	Vif inh 51.0
CC1=C(SCc2ccccc2)C(=O)c2ccccc2C1=O	CASP6 VEID inh 64 (no result: T cell HTS)
O=C1CCCC(O)=C1N=Nc1ccc2c(c1)OCO2	none
O=C1C(=C(O)c2ccccc2)C(=O)c2ccccc21	Myeloid diff MLP active
O=C(C[C@@H]1C[C@H]2c3cc(NC(=O)NC4CCCCC4)ccc3O[C@H]2[C@H](CO)O1)NCc1cccnc1	none (no result: T cell HTS, Vif inh, Myeloid diff MLP)
O=C1/C(=C/c2ccc(O)c(O)c2)SC(=S)N1Nc1ccccc1	Myeloid diff MLP active (no result: T cell HTS, CASP6 VEID inh)
CCCN1C[C@H](C)[C@H](OC)CN(C)C(=O)c2ccc(NC(=O)c3cccc(OC)c3)cc2OC[C@@H]1C	none (no result: T cell HTS, Vif inh, Myeloid diff MLP)
CC(=O)Nc1ccc(S(=O)(=O)/N=C2/NC(=O)/C(=C\c3ccco3)S2)cc1	CASP6 VEID inh 65
Cc1cccc(N2CCN(C(=O)c3cc4c(=O)n(C)c5ccccc5c4n3C)CC2)c1C	Myeloid diff MLP active
CC=Cc1ccc2n(c1=O)C[C@H]1[C@H](CO)[C@@H](C(=O)OC)N(C(C)=O)[C@@H]21 (mixture of isomers)	none (no result: T cell HTS, Vif inh, Myeloid diff MLP)
CCc1cc(/C(Cc2ccccn2)=N\O)c(O)cc1O	Myeloid diff MLP active
NC(=O)c1ccc(C(F)(F)F)cn1	none
Cc1cccc2cc(C#N)c(NCCNS(=O)(=O)c3ccc4c(c3)OCCO4)nc12	Myeloid diff MLP active (no result: CASP6 VEID inh)
CCCCOC(=O)c1ccc(NC(=O)C(=O)NCc2ccncc2)cc1	T cell HTS 0.0 (no result: CASP6 VEID inh)
COc1cc(C(=O)N/N=C/c2sccc2C)cc(OC)c1OC	Vif inh 75 (no result: T cell HTS, Myeloid diff MLP)
O=C(COC(=O)c1ccc([N+](=O)[O-])o1)Nc1ccc(Br)cc1F	CASP6 VEID inh 38
O=C(Nc1ccc(-c2nc3ccc(NC(=O)c4cccs4)cc3[nH]2)cc1)c1cccs1	Vif inh 79.5 (no result: Myeloid diff MLP, CASP6 VEID inh)
COCOCCn1cc(CN2CCS(=O)(=O)N(Cc3ccc(-c4ccc(Cl)nc4)cc3)C(CC(C)C)C2=O)nn1 (configuration not stated)	none (no result: T cell HTS)
COc1ccc(C(=O)Nc2cc(C(=O)O)cc(C(=O)O)c2)cc1Cl	CASP6 VEID inh 82
Nc1cc(=O)[nH]c(SCC(=O)Nc2cccc([N+](=O)[O-])c2)n1	Myeloid diff MLP active
O=S(=O)(/N=C(/Nc1cccc2ccccc12)c1ccccc1)c1cccs1	none (no result: CASP6 VEID inh)
CC1Cc2nc(SCC(=O)c3ccccc3)n(Cc3ccccc3)c(=O)c2S1 (configuration not stated)	Myeloid diff MLP active
CCCCCCC#Cc1ccc2c(c1)COc1c3ccccc3nn1-2	T cell HTS 0.0
COc1ccc(OCc2cccc(C(=O)NN)c2)cc1	Myeloid diff MLP active (no result: CASP6 VEID inh)
CN(C)CC/C=C1/c2ccccc2CS(=O)(=O)c2ccccc21	Vif inh 85
CC1=NN(c2cc(Cl)c(S(=O)(=O)O)cc2Cl)C(=O)C1	none (no result: T cell HTS)
NC1=NC(=O)/C(=C\c2ccco2)S1	CASP6 VEID inh 63
COc1cccc(-n2c(C)cc(/C=C3/C(=N)N4C(=NC3=O)SN=C4S(C)(=O)=O)c2C)c1	CASP6 VEID inh 43
C[C@@H]1CN([C@H](C)CO)C(=O)c2cccc(NS(C)(=O)=O)c2O[C@@H]1CN(C)S(=O)(=O)c1ccccc1	none (no result: T cell HTS, Vif inh, Myeloid diff MLP)
C=CCn1c(O)c(C2=c3ccccc3=NC2=O)s/c1=N/c1nccs1	Vif inh 88.3
O=C(C[C@@H]1C[C@H]2c3cc(NC(=O)Nc4ccccc4F)ccc3O[C@H]2[C@H](CO)O1)NC1CCCC1	CASP6 VEID inh 99 (no result: T cell HTS, Vif inh, Myeloid diff MLP)
COC(=O)Nc1nc(C)c(C(=O)c2ccccc2)s1	none (no result: CASP6 VEID inh)
CC(C)c1nc(SCC(=O)NC2CCCC2)c2ccccc2n1	Myeloid diff MLP active
COc1ccc2c3c([nH]c2c1)[C@H](CO)N(C(=O)C1CC1)CC31CN(C(=O)c2ccncc2)C1	none (no result: T cell HTS, Vif inh, Myeloid diff MLP)
COc1cc(/C=C(\C#N)C(=O)Nc2ccccc2F)ccc1OCCN1CCOCC1	none (no result: Vif inh)
CC(C)CNC(=O)[C@@]1(c2ccc([N+](=O)[O-])cc2)CC(=O)N(CC23CC4CC(CC(C4)C2)C3)[C@@H]1c1ccc(CO)cc1	none (no result: T cell HTS, Vif inh, Myeloid diff MLP)
NC[C@H](O)c1ccc(O)c(O)c1	CASP6 VEID inh 78.9
COC(=O)[C@@]1(CCS(=O)(=O)c2ccccc2)COC(c2ccc(OCCCO)cc2)=N1	none (no result: T cell HTS, Vif inh, Myeloid diff MLP)
COc1ccc(CCN2CC(C(=O)NCCc3ccc(C)cc3)CC2=O)cc1OC (configuration not stated)	CASP6 VEID inh 47.8
O=C(O)CS(=O)(=O)c1ccc(C(F)(F)F)cn1	Myeloid diff MLP active
CCC12CCCN3CCc4c(n(c5ccccc45)C(O)(C(=O)OC)C1)C32 (configuration not stated)	CASP6 VEID inh 59.5
O=[N+]([O-])c1cccnc1Nc1ccc(Cl)cc1	none (no result: T cell HTS)
Cc1ncc([N+](=O)[O-])n1CC(=O)N/N=C/c1ccc(F)cc1	Myeloid diff MLP active

Source: PubChem (several laboratories)
